Source: ChEMBL document CHEMBL1157684, “2-Thienyl-4-furyl-6-aryl pyridine derivatives: synthesis, topoisomerase I and II inhibitory activity, cytotoxicity, and structure-activity relationship study” (Bioorg Med Chem, 2010)
Active and inactive are the calls of the source. The calls are words filed in the database; no cut-off is given here.

test system: HeLa; experiment: Cytotoxicity against human HeLa cells after 4 days by ELISA reader assay; format: functional, cell-based; details: 96 h
Summary of the method: (§1)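 Cells grown per supplier, seeded at 2–4 × 10⁴ per well, left overnight in medium with 10% FBS at 37 °C under 5% CO₂, then exposed to compounds. WST (cell counting kit-8) reagent added for a further 4 h, absorbance read at 450 nm. IC50 from four-parameter logistic fit; mean ± S.D. of three experiments, each in triplicate.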

`Clc1ccc(-c2cc(-c3ccoc3)cc(-c3ccco3)n2)s1` and `Cc1ccc(-c2cc(-c3ccoc3)cc(-c3ccc(Cl)s3)n2)o1` are within 1.5-fold of each other in IC50: 22.7 µM for the first, 26.5 µM for the second.

`Clc1ccc(-c2cc(-c3ccoc3)cc(-c3ccccc3Cl)n2)s1` and `Clc1ccc(-c2cc(-c3ccoc3)cc(-c3ccc(Cl)s3)n2)cc1` are within 1.5-fold of each other in IC50: 19 µM for the first, 16.5 µM for the second.

`Clc1ccc(-c2cc(-c3ccoc3)cc(-c3cccnc3)n2)s1` and `Cc1ccc(-c2cc(-c3ccoc3)cc(-c3ccc(Cl)s3)n2)cc1` are within 1.5-fold of each other in IC50: 20 µM for the first, 28.7 µM for the second.

molecular target: DNA topoisomerase 2-alpha (Homo sapiens) (UniProt P11388); experiment: Inhibition of human DNA topoisomerase 2alpha-mediated relaxation of supercoiled pBR322 DNA at 100 uM after 30 mins by agarose gel electrophoresis; details: not given
Sequence (P11388 whole entry): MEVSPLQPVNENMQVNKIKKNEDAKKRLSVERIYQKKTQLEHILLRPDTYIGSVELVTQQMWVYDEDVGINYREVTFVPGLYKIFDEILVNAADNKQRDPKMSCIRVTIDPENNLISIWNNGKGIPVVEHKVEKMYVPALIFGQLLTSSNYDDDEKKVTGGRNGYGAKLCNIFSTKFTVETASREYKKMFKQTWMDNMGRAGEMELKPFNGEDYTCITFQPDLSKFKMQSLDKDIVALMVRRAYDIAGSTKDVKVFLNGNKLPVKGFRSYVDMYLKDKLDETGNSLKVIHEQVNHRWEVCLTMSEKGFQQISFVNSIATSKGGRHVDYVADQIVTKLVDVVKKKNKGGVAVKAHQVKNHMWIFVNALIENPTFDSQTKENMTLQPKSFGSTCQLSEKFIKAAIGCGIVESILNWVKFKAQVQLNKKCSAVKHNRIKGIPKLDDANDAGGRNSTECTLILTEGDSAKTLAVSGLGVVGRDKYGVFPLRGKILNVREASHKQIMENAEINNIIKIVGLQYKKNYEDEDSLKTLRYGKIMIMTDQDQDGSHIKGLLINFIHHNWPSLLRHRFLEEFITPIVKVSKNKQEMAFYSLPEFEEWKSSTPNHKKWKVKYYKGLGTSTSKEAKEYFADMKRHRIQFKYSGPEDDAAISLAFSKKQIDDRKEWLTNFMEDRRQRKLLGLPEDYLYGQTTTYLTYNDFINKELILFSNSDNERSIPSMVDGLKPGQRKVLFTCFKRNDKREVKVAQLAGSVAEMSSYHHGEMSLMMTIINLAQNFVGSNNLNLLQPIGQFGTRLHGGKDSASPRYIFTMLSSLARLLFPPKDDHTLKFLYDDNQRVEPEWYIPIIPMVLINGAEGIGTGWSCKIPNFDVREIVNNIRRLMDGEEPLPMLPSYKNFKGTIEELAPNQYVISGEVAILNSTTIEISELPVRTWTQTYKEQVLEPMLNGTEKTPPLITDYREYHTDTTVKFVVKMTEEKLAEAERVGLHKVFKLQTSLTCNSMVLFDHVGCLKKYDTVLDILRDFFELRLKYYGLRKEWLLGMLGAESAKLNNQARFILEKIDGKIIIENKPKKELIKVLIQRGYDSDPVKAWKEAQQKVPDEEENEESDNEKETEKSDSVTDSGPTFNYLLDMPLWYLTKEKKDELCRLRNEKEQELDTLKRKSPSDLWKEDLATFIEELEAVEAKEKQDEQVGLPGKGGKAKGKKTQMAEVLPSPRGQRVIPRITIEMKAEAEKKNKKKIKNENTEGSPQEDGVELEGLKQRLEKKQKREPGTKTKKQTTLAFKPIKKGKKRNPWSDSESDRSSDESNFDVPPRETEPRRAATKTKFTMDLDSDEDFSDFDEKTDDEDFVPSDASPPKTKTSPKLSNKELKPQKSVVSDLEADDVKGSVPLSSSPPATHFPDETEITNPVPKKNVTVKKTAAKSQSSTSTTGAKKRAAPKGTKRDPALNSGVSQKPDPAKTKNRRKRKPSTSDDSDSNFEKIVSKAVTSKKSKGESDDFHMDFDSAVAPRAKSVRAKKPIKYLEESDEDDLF
Summary of the method: (§2)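 Human topo IIα (1 unit) with 200 ng supercoiled pBR322, 30 min at 30 °C in 10 mM Tris–HCl pH 7.9, 50 mM NaCl, 50 mM KCl, 5 mM MgCl2, 1 mM EDTA, 1 mM ATP plus BSA. Products run on 1% agarose in TAE at 25 V for 4 h, ethidium-stained, supercoiled DNA quantified under UV.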

First: Clc1ccc(-c2cc(-c3ccoc3)cc(-c3ccco3)n2)s1
Second: Cc1ccc(-c2cc(-c3ccoc3)cc(-c3ccc(Cl)s3)n2)o1
The inhibition of the first is lower: 49.1% for the first, 60.5% for the second.

Going from `Clc1ccc(-c2cc(-c3ccoc3)cc(-c3ccccc3Cl)n2)s1` to `Clc1ccc(-c2cc(-c3ccoc3)cc(-c3ccc(Cl)s3)n2)cc1`, the inhibition rises from 49.5% to 62.7%.

Compared with `Clc1ccc(-c2cc(-c3ccoc3)cc(-c3cccnc3)n2)s1`, `Cc1ccc(-c2cc(-c3ccoc3)cc(-c3ccc(Cl)s3)n2)cc1` is lower in inhibition: 60.8% for the first, 50.3% for the second.

test system: MCF7; experiment: Cytotoxicity against human MCF7 cells after 4 days by ELISA reader assay; format: functional, cell-based; details: MCF7, 96 h; summary of the method: as §1

First: Clc1ccc(-c2cc(-c3ccoc3)cc(-c3ccco3)n2)s1
Second: Cc1ccc(-c2cc(-c3ccoc3)cc(-c3ccc(Cl)s3)n2)o1
The IC50 of the first is 2.5-fold higher: 4.74 µM for the first, 1.9 µM for the second. The second is the more potent here.

Compared with `Clc1ccc(-c2cc(-c3ccoc3)cc(-c3ccccc3Cl)n2)s1`, `Clc1ccc(-c2cc(-c3ccoc3)cc(-c3ccc(Cl)s3)n2)cc1` is 2.8-fold lower in IC50: 7.36 µM for the first, 2.6 µM for the second.

Compared with `Clc1ccc(-c2cc(-c3ccoc3)cc(-c3cccnc3)n2)s1`, `Cc1ccc(-c2cc(-c3ccoc3)cc(-c3ccc(Cl)s3)n2)cc1` is 1.5-fold higher in IC50: 3.48 µM for the first, 5.34 µM for the second.

test system: HCT-15; experiment: Cytotoxicity against human HCT15 cells after 4 days by ELISA reader assay; format: functional, cell-based; details: HCT-15, 96 h; summary of the method: as §1

Going from `Clc1ccc(-c2cc(-c3ccoc3)cc(-c3ccco3)n2)s1` to `Cc1ccc(-c2cc(-c3ccoc3)cc(-c3ccc(Cl)s3)n2)o1`, the IC50 falls from 1280 nM to 790 nM (1.6-fold). The second is the more potent here.

Going from `Clc1ccc(-c2cc(-c3ccoc3)cc(-c3ccccc3Cl)n2)s1` to `Clc1ccc(-c2cc(-c3ccoc3)cc(-c3ccc(Cl)s3)n2)cc1`, the IC50 falls from 1100 nM to 640 nM (1.7-fold).

Going from `Clc1ccc(-c2cc(-c3ccoc3)cc(-c3cccnc3)n2)s1` to `Cc1ccc(-c2cc(-c3ccoc3)cc(-c3ccc(Cl)s3)n2)cc1`, the IC50 rises from 720 nM to 1170 nM (1.6-fold). The first is the more potent here.

molecular target: T1, DNA topoisomerase 1 (Homo sapiens) (UniProt P11387); experiment: Inhibition of human recombinant DNA topoisomerase 1-mediated relaxation of supercoiled pBR322 DNA at 20 uM after 30 mins by agarose gel electrophoresis; details: not given
T1 sequence (whole entry): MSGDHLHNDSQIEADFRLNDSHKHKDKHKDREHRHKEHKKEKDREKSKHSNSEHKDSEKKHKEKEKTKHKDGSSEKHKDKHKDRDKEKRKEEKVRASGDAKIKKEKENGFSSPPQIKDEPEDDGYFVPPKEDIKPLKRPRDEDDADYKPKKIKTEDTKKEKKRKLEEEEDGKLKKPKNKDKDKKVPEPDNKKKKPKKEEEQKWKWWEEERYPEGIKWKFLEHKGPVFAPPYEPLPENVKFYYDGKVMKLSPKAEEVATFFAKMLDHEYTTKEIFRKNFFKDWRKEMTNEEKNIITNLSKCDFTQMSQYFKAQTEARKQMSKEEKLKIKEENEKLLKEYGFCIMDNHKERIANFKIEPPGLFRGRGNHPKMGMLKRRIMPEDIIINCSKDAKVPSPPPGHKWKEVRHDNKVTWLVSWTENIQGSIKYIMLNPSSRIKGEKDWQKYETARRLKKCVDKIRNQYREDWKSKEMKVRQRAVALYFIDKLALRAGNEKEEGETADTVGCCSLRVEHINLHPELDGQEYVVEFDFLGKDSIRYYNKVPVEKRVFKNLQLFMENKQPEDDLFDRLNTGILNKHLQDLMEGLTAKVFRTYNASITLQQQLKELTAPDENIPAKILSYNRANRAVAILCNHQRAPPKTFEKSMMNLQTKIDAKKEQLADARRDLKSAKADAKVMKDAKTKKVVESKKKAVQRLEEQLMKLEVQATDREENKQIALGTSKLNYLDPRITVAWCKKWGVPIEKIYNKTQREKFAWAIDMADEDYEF
Summary of the method: (§3)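 Recombinant human topo I (0.4 units) with 100 ng supercoiled pBR322, 30 min at 37 °C in 10 mM Tris–HCl pH 7.9, 150 mM NaCl, 0.1% BSA, 1 mM spermidine, 5% glycerol. Compounds from 20 mM DMSO stock. Products run on 1% agarose in TAE, 15 V for 7 h, ethidium-stained, bands quantified under UV.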

With `Clc1ccc(-c2cc(-c3ccoc3)cc(-c3ccco3)n2)s1` the inhibition was “inactive”.
With `Clc1ccc(-c2cc(-c3ccoc3)cc(-c3ccccc3Cl)n2)s1` the inhibition was “inactive”.
`Clc1ccc(-c2cc(-c3ccoc3)cc(-c3cccnc3)n2)s1` was tested, and the inhibition was “inactive”.
`Cc1ccc(-c2cc(-c3ccoc3)cc(-c3ccc(Cl)s3)n2)o1` was tested, and the inhibition was “inactive”.
For `Clc1ccc(-c2cc(-c3ccoc3)cc(-c3ccc(Cl)s3)n2)cc1`, the inhibition was “inactive”.
With `Cc1ccc(-c2cc(-c3ccoc3)cc(-c3ccc(Cl)s3)n2)cc1` the inhibition was “inactive”.

molecular target: T1, DNA topoisomerase 1 (Homo sapiens); experiment: Inhibition of human recombinant DNA topoisomerase 1-mediated relaxation of supercoiled pBR322 DNA at 100 uM after 30 mins by agarose gel electrophoresis; details: not given; summary of the method: as §3

First: Clc1ccc(-c2cc(-c3ccoc3)cc(-c3ccco3)n2)s1
Second: Cc1ccc(-c2cc(-c3ccoc3)cc(-c3ccc(Cl)s3)n2)o1
The inhibition of the first is lower: 9.6% for the first, 13.2% for the second.

First: Clc1ccc(-c2cc(-c3ccoc3)cc(-c3ccccc3Cl)n2)s1
Second: Clc1ccc(-c2cc(-c3ccoc3)cc(-c3ccc(Cl)s3)n2)cc1
The inhibition of the first is lower: 0% for the first, 2.3% for the second.

First: Clc1ccc(-c2cc(-c3ccoc3)cc(-c3cccnc3)n2)s1
Second: Cc1ccc(-c2cc(-c3ccoc3)cc(-c3ccc(Cl)s3)n2)cc1
The inhibition of the first is higher: 2% for the first, 0% for the second.

test system: K562; experiment: Cytotoxicity against human K562 cells after 4 days by ELISA reader assay; format: functional, cell-based; details: K562, 96 h; summary of the method: as §1

`Clc1ccc(-c2cc(-c3ccoc3)cc(-c3ccco3)n2)s1` and `Cc1ccc(-c2cc(-c3ccoc3)cc(-c3ccc(Cl)s3)n2)o1` are within 1.5-fold of each other in IC50: 16.2 µM for the first, 12.7 µM for the second.

`Clc1ccc(-c2cc(-c3ccoc3)cc(-c3ccccc3Cl)n2)s1` and `Clc1ccc(-c2cc(-c3ccoc3)cc(-c3ccc(Cl)s3)n2)cc1` are within 1.5-fold of each other in IC50: 15.8 µM for the first, 19.6 µM for the second.

`Clc1ccc(-c2cc(-c3ccoc3)cc(-c3cccnc3)n2)s1` and `Cc1ccc(-c2cc(-c3ccoc3)cc(-c3ccc(Cl)s3)n2)cc1` are within 1.5-fold of each other in IC50: 18.7 µM for the first, 17.9 µM for the second.

molecular target: DNA topoisomerase 2-alpha (Homo sapiens) (UniProt P11388); experiment: Inhibition of human DNA topoisomerase 2alpha-mediated relaxation of supercoiled pBR322 DNA at 20 uM after 30 mins by agarose gel electrophoresis; details: not given; summary of the method: as §2

Going from `Clc1ccc(-c2cc(-c3ccoc3)cc(-c3ccco3)n2)s1` to `Cc1ccc(-c2cc(-c3ccoc3)cc(-c3ccc(Cl)s3)n2)o1`, the inhibition rises from 48.6% to 54%.

Compared with `Clc1ccc(-c2cc(-c3ccoc3)cc(-c3ccccc3Cl)n2)s1`, `Clc1ccc(-c2cc(-c3ccoc3)cc(-c3ccc(Cl)s3)n2)cc1` is higher in inhibition: 37.6% for the first, 56.9% for the second.

Going from `Clc1ccc(-c2cc(-c3ccoc3)cc(-c3cccnc3)n2)s1` to `Cc1ccc(-c2cc(-c3ccoc3)cc(-c3ccc(Cl)s3)n2)cc1`, the inhibition rises from 40.9% to 53.6%.

test system: DU-145; experiment: Cytotoxicity against human DU145 cells after 4 days by ELISA reader assay; format: functional, cell-based; details: DU-145, 96 h; summary of the method: as §1

Going from `Clc1ccc(-c2cc(-c3ccoc3)cc(-c3ccco3)n2)s1` to `Cc1ccc(-c2cc(-c3ccoc3)cc(-c3ccc(Cl)s3)n2)o1`, the IC50 rises from 17.2 µM to 33.4 µM (1.9-fold). The first is the more potent here.

Compared with `Clc1ccc(-c2cc(-c3ccoc3)cc(-c3ccccc3Cl)n2)s1`, `Clc1ccc(-c2cc(-c3ccoc3)cc(-c3ccc(Cl)s3)n2)cc1` is 1.8-fold higher in IC50: 16.4 µM for the first, 29.5 µM for the second. The first is the more potent here.

`Clc1ccc(-c2cc(-c3ccoc3)cc(-c3cccnc3)n2)s1` and `Cc1ccc(-c2cc(-c3ccoc3)cc(-c3ccc(Cl)s3)n2)cc1` are within 1.5-fold of each other in IC50: 18.5 µM for the first, 25.3 µM for the second.
